Reference: ChEMBL document CHEMBL1136016, “Synthesis, biological activity, and molecular modeling investigation of new pyrazolo[4,3-e]-1,2,4-triazolo[1,5-c]pyrimidine derivatives as human A(3) adenosine receptor antagonists” (J Med Chem, 2002)

Key:
[1] = biological target: T1, Adenosine receptor A2a (Homo sapiens, UniProt P29274); assay: Displacement of [3H]SCH-58261 from human Adenosine A2A receptor expressed in HEK293 cells; range 123-162; format: cell-based
[2] = biological target: T2, Adenosine receptor A2b (Homo sapiens, UniProt P29275); assay: Displacement of [3H]DPCPX from human Adenosine A2B receptor expressed in HEK293 cells; range 56-103; format: cell-based
T2 sequence (P29275 whole entry): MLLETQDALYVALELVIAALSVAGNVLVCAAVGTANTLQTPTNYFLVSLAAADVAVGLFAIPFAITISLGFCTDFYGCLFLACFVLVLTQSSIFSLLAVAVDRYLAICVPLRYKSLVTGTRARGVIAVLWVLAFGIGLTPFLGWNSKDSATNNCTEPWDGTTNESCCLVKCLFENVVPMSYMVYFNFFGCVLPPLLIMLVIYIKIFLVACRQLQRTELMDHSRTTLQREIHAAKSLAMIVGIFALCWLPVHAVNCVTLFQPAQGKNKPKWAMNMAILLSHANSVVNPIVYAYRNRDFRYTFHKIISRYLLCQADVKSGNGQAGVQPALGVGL
How it was run: (§1)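 Membranes from HEK-293 cells with human recombinant A2B receptor. Incubation 60 min at 25 °C in 50 mM Tris HCl, 10 mM MgCl2, 1 mM EDTA, 0.1 mM benzamidine, pH 7.4, with 2 IU/mL adenosine deaminase and 40 nM [3H]DPCPX. At least six to eight test concentrations. Nonspecific binding defined with NECA. n = 3-6.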

[3] = biological target: Adenosine receptors; A2b & A3 (Homo sapiens) (UniProt P29275+P0DMS8); assay: Selectivity ratio (h2B/hA3); format: protein assay
[4] = biological target: T3, Adenosine receptor A1 (Homo sapiens, UniProt P30542); assay: Displacement of [3H]DPCPX from human Adenosine A1 receptor expressed in CHO cells; range 265-400; format: cell-based
T3 sequence (P30542 whole entry): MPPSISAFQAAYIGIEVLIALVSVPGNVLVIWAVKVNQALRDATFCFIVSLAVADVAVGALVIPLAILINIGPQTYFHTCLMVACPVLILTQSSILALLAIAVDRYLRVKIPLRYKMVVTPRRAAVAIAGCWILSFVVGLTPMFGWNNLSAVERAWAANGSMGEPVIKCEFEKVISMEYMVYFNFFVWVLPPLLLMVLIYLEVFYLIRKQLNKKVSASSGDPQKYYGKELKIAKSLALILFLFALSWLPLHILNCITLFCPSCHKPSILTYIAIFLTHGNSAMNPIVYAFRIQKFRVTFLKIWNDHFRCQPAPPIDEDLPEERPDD
How it was run: (§2)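 Human recombinant A1 receptor in CHO cell membranes, resuspended in 50 mM Tris HCl pH 7.4. Displacement run 120 min at 25 °C with 1 nM [3H]DPCPX, 50 µg protein per assay, and at least six to eight test concentrations. Nonspecific binding defined with CHA. Bound and free separated on glass-fiber filters; filter radioactivity counted. n = 3-6.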

[5] = biological target: T4, Adenosine receptor A3 (Homo sapiens, UniProt P0DMS8); assay: Displacement of [3H]MRE3008-F20 from human Adenosine A3 receptor expressed in HEK cells; range 0.24-0.48; format: cell-based, HEK293
T4 sequence (P0DMS8 whole entry): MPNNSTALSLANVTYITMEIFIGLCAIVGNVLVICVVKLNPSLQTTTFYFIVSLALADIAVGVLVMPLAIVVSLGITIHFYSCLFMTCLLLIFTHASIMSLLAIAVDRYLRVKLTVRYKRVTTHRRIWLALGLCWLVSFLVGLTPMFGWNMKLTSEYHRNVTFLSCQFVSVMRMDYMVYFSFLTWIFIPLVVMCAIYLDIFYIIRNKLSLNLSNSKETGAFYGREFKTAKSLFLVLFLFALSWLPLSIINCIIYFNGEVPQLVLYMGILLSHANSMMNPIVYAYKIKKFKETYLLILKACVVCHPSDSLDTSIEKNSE

[6] = biological target: Adenosine receptors; A1 & A3 (Homo sapiens) (UniProt P30542+P0DMS8); assay: Selectivity ratio (hA1/hA3); format: protein assay
[7] = biological target: T4, Adenosine receptor A3; assay: Displacement of [3H]MRE3008-F20 from human Adenosine A3 receptor expressed in HEK cells; range 0.37-0.56; format: cell-based, HEK293
[8] = biological target: T1, Adenosine receptor A2a; assay: Displacement of [3H]SCH-58261 from human Adenosine A2A receptor expressed in HEK293 cells; range 40-62; format: cell-based
[9] = biological target: T3, Adenosine receptor A1; assay: Displacement of [3H]DPCPX from human Adenosine A1 receptor expressed in CHO cells; range 290-418; format: cell-based; how it was run: as §2
[10] = biological target: T2, Adenosine receptor A2b; assay: Displacement of [3H]DPCPX from human Adenosine A2B receptor expressed in HEK293 cells; range 124-180; format: cell-based
How it was run: (§3)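 HEK-293 membranes expressing the human receptor were incubated 60 min at 25 °C. Six to eight test concentrations were used. Nonspecific binding was set with NECA. n = 3-6.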

[11] = biological target: T3, Adenosine receptor A1; assay: Displacement of [3H]DPCPX from human Adenosine A1 receptor expressed in CHO cells; range 237-384; format: cell-based
How it was run: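 Competition binding on membranes of CHO cells stably expressing human A1 receptor, resuspended in 50 mM Tris HCl pH 7.4. Incubation 120 min at 25 °C with 1 nM [3H]DPCPX, 50 µg protein per assay and at least six to eight test concentrations. CHA defined nonspecific binding. Bound ligand separated on glass-fibre filters and counted; n = 3-6.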

[12] = biological target: T1, Adenosine receptor A2a; assay: Displacement of [3H]SCH-58261 from human Adenosine A2A receptor expressed in HEK293 cells; range 8-18; format: cell-based
[13] = biological target: T4, Adenosine receptor A3; assay: Displacement of [3H]MRE3008-F20 from human Adenosine A3 receptor expressed in HEK cells; range 0.31-0.56; format: cell-based, HEK293
[14] = biological target: T2, Adenosine receptor A2b; assay: Displacement of [3H]DPCPX from human Adenosine A2B receptor expressed in HEK293 cells; range 34-62; format: cell-based; how it was run: as §3
[15] = biological target: T4, Adenosine receptor A3; assay: Displacement of [3H]MRE3008-F20 binding at human Adenosine A3 receptor expressed in HEK cells; range 0.82-1.01; format: cell-based, HEK293
[16] = biological target: T1, Adenosine receptor A2a; assay: Displacement of [3H]SCH-58261 from human Adenosine A2A receptor expressed in HEK293 cells; range 174-230; format: cell-based
[17] = biological target: T3, Adenosine receptor A1; assay: Displacement of [3H]DPCPX from human Adenosine A1 receptor expressed in CHO cells; range 332-479; format: cell-based; how it was run: as §2
[18] = biological target: T2, Adenosine receptor A2b; assay: Displacement of [3H]DPCPX from human Adenosine A2B receptor expressed in HEK293 cells; range 89-116; format: cell-based; how it was run: as §1
[19] = biological target: T4, Adenosine receptor A3; assay: Inhibition of IB-MECA agonist-mediated cAMP production in CHO cell membranes expressing human Adenosine A3 receptor; range 4.4-15.2; format: functional, cell-based
[20] = biological target: T1, Adenosine receptor A2a; assay: Displacement of [3H]SCH-58261 from human Adenosine A2A receptor expressed in CHO cells; format: cell-based
How it was run: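 Membranes from CHO cells expressing the human receptor (50 µg protein) with [3H]SCH58261 and six to eight competitor concentrations. Incubated 60 min at 25 °C. Nonspecific binding was set with NECA.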

[21] = biological target: T4, Adenosine receptor A3; assay: Displacement of […] from human Adenosine A3 receptor expressed in CHO cells; format: cell-based
How it was run: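 Membranes from CHO cells stably expressing human A3, in 50 mM Tris HCl, 10 mM MgCl2 (pH 7.4), 50 µg protein per tube, with 1 nM [3H]MRE3008-F20. Six to eight ligand concentrations were run in duplicate, 120 min at 4 °C. Nonspecific binding was taken with 1 µM MRE3008-F20. Bound ligand was collected on GF/B filters and counted; n = 3-6.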

[22] = biological target: T2, Adenosine receptor A2b; assay: Displacement of [3H]DPCPX from human Adenosine A2B receptor expressed in HEK293 cells; format: cell-based; how it was run: as §1
[23] = biological target: T3, Adenosine receptor A1; assay: Displacement of [3H]DPCPX from human Adenosine A1 receptor expressed in CHO cells; format: cell-based; how it was run: as §2
[24] = biological target: T4, Adenosine receptor A3; assay: Inhibition of IB-MECA agonist-mediated cAMP production in membranes of CHO cells expressing human Adenosine A3 receptor; format: functional, cell-based
How it was run: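 Human A3-CHO membranes (in 50 mM Tris HCl, 10 mM MgCl2, 1 mM EDTA, pH 7.4) were preincubated for 10 min at 37 °C with 5 µM GTP, 0.5 mM Ro 20-1724 and 2.0 IU/mL adenosine deaminase. IB-MECA (100 nM) or antagonist was then added with 1 mM ATP and forskolin for 10 min. The reaction was stopped by 2 min boiling. cAMP was measured by [3H]cAMP competitive protein binding using beef adrenal binding protein, 150 min at 4 °C.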

T1 sequence (P29274 whole entry): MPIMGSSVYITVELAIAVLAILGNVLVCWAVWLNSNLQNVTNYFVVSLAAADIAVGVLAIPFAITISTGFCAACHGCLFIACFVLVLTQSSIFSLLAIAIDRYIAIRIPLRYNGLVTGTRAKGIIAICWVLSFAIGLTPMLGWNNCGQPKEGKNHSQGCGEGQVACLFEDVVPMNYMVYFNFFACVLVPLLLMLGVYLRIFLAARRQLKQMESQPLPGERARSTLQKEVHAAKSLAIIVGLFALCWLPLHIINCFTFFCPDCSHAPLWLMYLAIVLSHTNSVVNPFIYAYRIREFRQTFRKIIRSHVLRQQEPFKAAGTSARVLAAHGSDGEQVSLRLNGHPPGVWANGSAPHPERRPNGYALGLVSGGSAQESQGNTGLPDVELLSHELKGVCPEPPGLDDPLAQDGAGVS

Compound: CCCn1cc2c(nc(NC(=O)Nc3ccc(Cl)cc3)n3nc(-c4ccco4)nc23)n1
- Ki [1]: 140 nM
- Ki [2]: 76 nM
- Ratio [3]: 224
- Ki [4]: 325 nM
- Ki [5]: 0.34 nM
- Ratio [6]: 956

Compound: CCCn1cc2c(nc(NC(=O)Nc3ccc(Br)cc3)n3nc(-c4ccco4)nc23)n1
- Ki [7]: 0.45 nM
- Ratio [3]: 333
- Ki [8]: 50 nM
- Ki [9]: 350 nM
- Ki [10]: 150 nM
- Ratio [6]: 778

Compound: CCCn1cc2c(nc(NC(=O)Nc3ccc(C)cc3)n3nc(-c4ccco4)nc23)n1
- Ratio [3]: 115
- Ki [11]: 302 nM
- Ki [12]: 12 nM
- Ki [13]: 0.4 nM
- Ki [14]: 46 nM
- Ratio [6]: 755

Compound: Cn1cc2c(nc(NC(=O)Nc3ccccc3Cl)n3nc(-c4ccco4)nc23)n1
- Ki [15]: 0.91 nM
- Ki [16]: 200 nM
- Ki [17]: 400 nM
- Ki [18]: 101 nM
- Ratio [3]: 111
- IC50 [19]: 8.2 nM
- Ratio [6]: 440

Compound: Cn1cc2c(nc(NC(=O)Cc3ccccc3)n3nc(-c4ccco4)nc23)n1
- Ki [20]: 423 nM
- Ratio [3]: 204
- Ki [21]: 0.81 nM
- Ki [22]: 165 nM
- Ki [23]: 702 nM
- IC50 [24]: 6.4 nM
- Ratio [6]: 867
